We go through 1 compound from ChEMBL document CHEMBL3232894, “Discovery of AMG 925, a FLT3 and CDK4 dual kinase inhibitor with preferential affinity for the activated state of FLT3” (J Med Chem, 2014).

The term clearance denotes a measure of how efficiently the substance is removed, as volume per time. By IC50 is commonly meant the concentration at which inhibition is half-maximal. Broadly, the Kd is the free concentration of one partner at which half of the binding sites on the other are occupied at equilibrium, for simple one-to-one binding. In general, ED50 refers to the dose that gives a 50% effect, or the effect in half of the subjects. A word on the bioavailability: it is dose-corrected exposure relative to a reference, in per cent.

Data set [1] can be described thus: Clearance in iv dosed rat. The class given is ADME, organism-based. Particulars: in vivo. Put shortly:
(§1)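 Intravenous and oral (gavage, solution) PK in rat, dog and cynomolgus monkey. The rat vehicle for both routes was water/acetate/tween at pH 4, 96/3/1 (v/v/v). Dog and monkey iv doses used 40% PG aqueous solution at pH 2, and their oral doses used 20% captisol aqueous solution.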

For data set [2], the target named is Cyclin-dependent kinase 4/cyclin D1 (Homo sapiens, UniProt P11802). The data set can be described thus: Inhibition of CDK4/cyclin D1 (unknown origin) using Rb as substrate after 60 mins by scintillation counting analysis in presence of [r-33P]ATP. Type of data set: protein-complex assay.
Chain of Cyclin-dependent kinase 4/cyclin D1 (P11802 whole entry): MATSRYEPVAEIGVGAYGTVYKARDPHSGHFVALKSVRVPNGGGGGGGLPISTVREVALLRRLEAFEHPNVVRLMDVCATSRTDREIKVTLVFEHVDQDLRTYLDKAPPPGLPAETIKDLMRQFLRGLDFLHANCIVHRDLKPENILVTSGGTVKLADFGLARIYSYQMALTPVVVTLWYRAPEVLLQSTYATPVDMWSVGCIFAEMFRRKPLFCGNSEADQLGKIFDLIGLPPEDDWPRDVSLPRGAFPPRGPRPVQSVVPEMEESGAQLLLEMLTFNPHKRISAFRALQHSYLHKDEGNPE
Chain of Cyclin-dependent kinase 4/cyclin D1 (P24385 whole entry, further chain): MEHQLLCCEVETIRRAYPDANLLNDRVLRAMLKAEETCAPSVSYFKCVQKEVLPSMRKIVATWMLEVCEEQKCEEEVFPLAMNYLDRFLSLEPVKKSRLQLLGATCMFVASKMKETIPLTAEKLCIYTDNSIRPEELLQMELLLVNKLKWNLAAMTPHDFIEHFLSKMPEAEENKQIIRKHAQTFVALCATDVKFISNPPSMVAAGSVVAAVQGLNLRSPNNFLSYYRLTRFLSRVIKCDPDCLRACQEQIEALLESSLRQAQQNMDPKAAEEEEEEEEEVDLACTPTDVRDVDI
For data set [3], the target named is Receptor-type tyrosine-protein kinase FLT3 (Homo sapiens, UniProt P36888, D835H). The data set can be described thus: Binding affinity to FLT3 D835H mutant (unknown origin).
For data set [4], the system named is Tumour. Nature of the data set: Decrease in Rb phosphorylation at Ser780 in tumor of CrTac:NCR-Foxn1nu (NCR) nude mouse xenografted with human MOLM13 cells at 50 to 150 mg/kg, po after 3 to 24 hrs. Type of data set: functional, organism-based. To be noted: Neoplasm, MOLM-13. In short, it runs like this: (§2)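 MOLM13 tumor-bearing mice received a single oral dose of 50, 75 or 150 mg/kg. Tumors were harvested at 3, 6 and 24 h, and lysates were assayed for pSTAT5 and pRb. Unbound plasma levels were measured at the same time points. Results are mean ± SEM, n = 3 per group and n = 6 for vehicle.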
(Xenograft models place foreign cells or tissue in a host animal.)

A short description of data set [5]: Volume of distribution at steady state in iv dosed dog. Type of data set: ADME, organism-based, Canis lupus familiaris. To be noted: in vivo, read-out: Vdss. Put shortly:
as §1

The test system of data set [6] is Tumour. The data set can be described thus: Decrease in STAT5 phosphorylation at Tyr694 in tumor of CrTac:NCR-Foxn1nu (NCR) nude mouse xenografted with human MOLM13 cells at 50 to 150 mg/kg, po after 3 to 24 hrs. The class given is functional, organism-based. To be noted: Neoplasm, MOLM-13. In short, it runs like this: as §2
For data set [7], the system named is MOLM-13. The data set can be described thus: Antitumor activity against human MOLM13 cells xenografted in CrTac:NCR-Foxn1nu (NCR) nude mouse assessed as tumor growth inhibition at 150 mg/kg, po administered qd for 8 days. The class given is functional. To be noted: MOLM-13, 192 h, read-out: TGI. Put shortly: (§3)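 Oral dosing once daily, day 5 to day 13, in NCR nude mice bearing established subcutaneous human MOLM13 AML xenografts, at 25, 50, 75 and 150 mg/kg against a vehicle group. Tumor growth inhibition read on day 14. AUC comes from terminal PK on plasma collected after the final dose.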

The nature of data set [8]: Volume of distribution at steady state in iv dosed cynomolgus monkey. Particulars: in vivo, read-out: Vdss. The class given is ADME, organism-based, Macaca fascicularis. Put shortly: as §1
Data set [9] relates to MOLM-13. Nature of the data set: Antitumor activity against human MOLM13 cells xenografted in po dosed CrTac:NCR-Foxn1nu (NCR) nude mouse assessed as tumor growth inhibition administered qd for 8 days. The class given is functional. Put shortly:
as §3

Data set [10] can be described thus: Clearance in iv dosed dog. Particulars: in vivo. The class given is ADME, organism-based, Canis lupus familiaris. Put shortly: as §1
Data set [11] has as its system MOLM-13. Nature of the data set: Antiproliferative activity against human MOLM13 cells harboring FLT3 ITD mutant assessed as incorporation of [3H]thymidine into DNA after 72 hrs by beta-plate counting analysis. Type of data set: functional, cell-based.
Data set [12] in a line: Oral bioavailability in rat. Type of data set: ADME, organism-based. Particulars: in vivo. Put shortly:
as §1

In data set [13] the target is T1, Receptor-type tyrosine-protein kinase FLT3 (Homo sapiens, UniProt P36888).
T1 sequence (P36888 whole entry): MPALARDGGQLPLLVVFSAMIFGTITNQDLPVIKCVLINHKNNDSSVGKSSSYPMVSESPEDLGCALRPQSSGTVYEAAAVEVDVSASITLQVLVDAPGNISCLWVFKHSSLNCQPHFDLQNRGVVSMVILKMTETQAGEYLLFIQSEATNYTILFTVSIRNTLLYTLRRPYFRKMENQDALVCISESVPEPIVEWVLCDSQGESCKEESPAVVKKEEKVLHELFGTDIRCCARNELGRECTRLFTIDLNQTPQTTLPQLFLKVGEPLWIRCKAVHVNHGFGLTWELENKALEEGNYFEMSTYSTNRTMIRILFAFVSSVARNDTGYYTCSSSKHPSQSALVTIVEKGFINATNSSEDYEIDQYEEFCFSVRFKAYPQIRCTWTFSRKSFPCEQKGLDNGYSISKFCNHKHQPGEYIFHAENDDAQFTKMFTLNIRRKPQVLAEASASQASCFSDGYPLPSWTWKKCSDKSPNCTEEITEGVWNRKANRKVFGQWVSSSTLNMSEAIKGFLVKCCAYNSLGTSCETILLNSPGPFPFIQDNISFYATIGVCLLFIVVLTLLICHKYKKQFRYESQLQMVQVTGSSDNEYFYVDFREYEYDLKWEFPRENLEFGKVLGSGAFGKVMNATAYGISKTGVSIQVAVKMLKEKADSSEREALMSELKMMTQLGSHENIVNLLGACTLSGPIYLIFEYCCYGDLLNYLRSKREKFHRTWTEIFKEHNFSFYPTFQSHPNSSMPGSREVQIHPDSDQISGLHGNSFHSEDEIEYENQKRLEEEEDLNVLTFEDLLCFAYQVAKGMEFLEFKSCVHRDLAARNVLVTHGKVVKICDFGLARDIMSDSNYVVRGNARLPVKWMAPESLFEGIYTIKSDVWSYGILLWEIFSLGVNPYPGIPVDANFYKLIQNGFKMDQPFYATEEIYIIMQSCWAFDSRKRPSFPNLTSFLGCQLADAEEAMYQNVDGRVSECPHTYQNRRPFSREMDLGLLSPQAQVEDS
The data set can be described thus: Inhibition of GST-fused human FLT3 cytoplasmic domain (amino acids 564 to 993) using Ulight-JAK1 as substrate after 1 hr by TR-FRET assay.

A short description of data set [14]: Oral bioavailability in cynomolgus monkey. The class given is ADME, organism-based, Macaca fascicularis. To be noted: in vivo. In short, it runs like this:
as §1

Active and inactive are the calls of the source. The calls are words filed in the database; no cut-off is given here.

On to `C[C@H]1CC[C@H](n2c3cnccc3c3cnc(Nc4ccc5c(n4)CCN(C(=O)CO)C5)nc32)CC1`, for which the clearance in data set [1] was 6.5 mL/min/kg; in [10], 23.5 mL/min/kg. Also, the IC50 was determined as 3 nM in data set [2], 19 nM in the data set on MOLM-13 [11] and 1 nM in data set [13]. In addition, the Kd in data set [3] turned out to be 1 nM. In addition, the inhibition result in the data set with Tumour [4] and with Tumour [6] was “Active” in each case. Further, the Vd in data set [5] stood at 2.6 L/kg; in data set [8], 3.2 L/kg. In the data set on MOLM-13 [7], the inhibition in vivo at 150 mg/kg came to 100%. Besides, the TGI result in the data set on MOLM-13 [9] is “Dose-dependent effect”. The ED50 in the data set with MOLM-13 [9] (MOLM-13, po, 192 h) is 22 mg/kg. Further, the bioavailability in data set [12] amounted to 75%; in data set [14], 44%.
